Source: PubChem BioAssay
Results filed as inconclusive are left out.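 The calls were made as follows, unless noted: active = viability increase at or above a cutoff of the median across tested compounds plus 3 SD (cut at about 8.5% in these data, passing the limit was not always enough); inconclusive = some gains above the cutoff, reason not given; inactive = the rest.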

Experiments:
[1] = S. cerevisiae growth inhibition in permissive medium (OD615), pilot counter-assay for S. cerevisiae lifespan shortening project, permissive growth control (AID 705;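 active = growth inhibition above 25% in both replicates, a cutoff set 3 SD above the mean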); settings: OD615, 24 h, at 10 µM, stronger effect = higher value
Procedure, shortened: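 System – S. cerevisiae with engineered DeaD lifespan system · Buffer or medium – SC raffinose/galactose permissive medium · Schedule – cells pre-grown 4 h, then 24 h compound exposure, 30 °C humidified · Technique – culture turbidity as optical density at 615 nm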

[2] = S. cerevisiae growth inhibition in restrictive medium, OD615, pilot screen, restrictive growth control, yeast lifespan reduction project (AID 706;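 active = growth inhibition above a set limit, 3 SD over mean compound inhibition, in both replicates, cut at about 43% in these data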;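 also: modified DeaD lifespan yeast strain shifted to restrictive glucose medium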); settings: OD615, 48 h, at 10 µM, stronger effect = higher value
Procedure, shortened: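 Material: engineered S. cerevisiae DeaD strain / Medium: glucose-based CSMM-D restrictive medium / Compound: single dose of 10 µM compound final, 0.25% DMSO / Timing: 4 h pre-incubation, 48 h exposure at 30 °C / Technique: OD615 absorbance reading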

[3] = doxorubicin toxicity protection in MRP-1 cells – H69AR cells, CellTiter-Glo, duplicate, MRP-1 activator project, pilot screen (AID 807); settings: H69AR viability with doxorubicin, CellTiter-Glo luminescence; at 10 µM; stronger effect = higher value;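 also: compound pretreatment 18-22 h then 72 h combined with doxorubicin; 0% = doxorubicin alone and 100% = vehicle without doxorubicin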
[4] = viability of HCT116 without oncogenic beta-catenin – human colon tumor cells, pilot screen (AID 823;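 active = cell viability at or below a set limit in both duplicate runs, the limit being the all-compound median minus 4 SD, cut at about 23% in these data, passing the limit was not always enough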;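 also: 0% = wells killed by 20 µM Hyamine and 100% = untreated DMSO cell wells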); settings: HCT116 beta-catenin knockout viability, CellTiter-Glo, 60 h; at 10 µM; stronger effect = lower value
[5] = viability of PTEN-null HCT116 cells – cell-based, HCT116 clonal line, CellTiter-Glo, pilot screen (AID 824;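 active = viability at or below 27.92% in each of two runs, the all-compound median minus 4 SD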;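 also: 0% = 20 µM Hyamine control and 100% = vehicle cell control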); settings: HCT116 PTEN-deleted viability, 60 h, at 10 µM, stronger effect = lower value
[6] = RAM pathway blockade in budding yeast – dse1pr::URA3 reporter, 5-FOA selection, pilot screen (AID 869;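 active = inhibition over a set limit, the all-compound mean plus 3 SD, in both replicate runs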;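 also: 0% = DMSO wells with no growth and 100% = 10 µM 1-NA-PP1 with full growth; RAM network block rescues cells from 5-FOA so hits raise OD615 growth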); settings: S. cerevisiae dse1pr::URA3 5-FOA growth, OD615, 2 d; at 10 µM; stronger effect = higher value; strain carries analog-sensitive mutant Cbk1 kinase
[7] = RAM signaling pathway blockade in yeast – S. cerevisiae, Pdr1DBD-CYC8 efflux-inhibited sensitized strain, primary screen (AID 1298;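 active = RAM network inhibition above 8.4% in each of two replicates, 3 SD over the compound average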;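 also: 0% = DMSO untreated cells without growth and 100% = 10 µM 1-NA-PP1 full growth; higher means more yeast growth rescued from 5-FOA killing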); settings: S. cerevisiae cbk1-as DSE1-URA3 strain, 5-FOA growth OD615, 2 d; at 50 µM; stronger effect = higher value

CCC(C)NC(=O)CCS(=O)(=O)c1ccc2c(c1)n(C)c(=O)c(=O)n2C (stereo not drawn)
inactive: growth inhibition [1] -2.86% | growth inhibition [2] 4.93% | viability increase [3] -0.01% | viability [4] 103% | viability [5] 99.1% | inhibition [6] 3% | RAM network inhibition [7] 3.76%

Cc1cccc(OCCn2c(=O)n(C)c3ccccc32)c1
inactive: growth inhibition [1] -9.27% | growth inhibition [2] -5.27% | viability increase [3] -2.39% | viability [4] 85.3% | viability [5] 83% | inhibition [6] 0.755% | RAM network inhibition [7] 0.1%

Cc1ccc(-c2csc(N3CCC(C(N)=O)(N4CCCCC4)CC3)n2)cc1
inactive: growth inhibition [1] 6.21% | growth inhibition [2] -8.75% | viability increase [3] -1.76% | viability [4] 75.5% | viability [5] 75% | inhibition [6] -0.445% | RAM network inhibition [7] 2.58%

CC(C)Cc1nc(C(N)=O)c2[nH]c(=O)n(-c3ccc(F)cc3)c2n1
inactive: growth inhibition [1] -21.3% | growth inhibition [2] -27.8% | viability increase [3] -2.13% | viability [4] 100% | viability [5] 91.2% | inhibition [6] 3.68% | RAM network inhibition [7] 8.63%

CCOC(=O)N1CCN(C(=O)c2cn(-c3ccc(C)c(C)c3)c(=O)c3ccccc23)CC1
inactive: growth inhibition [1] -10.6% | growth inhibition [2] -0.85% | viability increase [3] -2.69% | viability [4] 85.6% | viability [5] 94.4% | inhibition [6] 0.51% | RAM network inhibition [7] -0.53%

CCOc1ccccc1NC(=O)CSc1nc2c(c(=O)n1C)SC(C)C2 (stereo not drawn)
inactive: growth inhibition [1] -8.29% | growth inhibition [2] -4.14% | viability increase [3] -2.89% | viability [4] 92.3% | viability [5] 89.1% | inhibition [6] 2% | RAM network inhibition [7] 4.44%

Cc1ccccc1-c1nc(CS(=O)CC(=O)NCc2ccccc2)c(C)o1 (stereo not drawn)
inactive: growth inhibition [1] 0.295% | growth inhibition [2] 7.02% | viability increase [3] 1.37% | viability [4] 101% | viability [5] 101% | inhibition [6] 0.655% | RAM network inhibition [7] 4%

Cc1ccc(S(=O)(=O)N(C)Cc2nc(-c3ccc(Br)cc3)no2)cc1
inactive: growth inhibition [1] -3.27% | growth inhibition [2] -0.88% | viability increase [3] 0.27% | viability [4] 89.5% | viability [5] 87.8% | inhibition [6] 2.72% | RAM network inhibition [7] 3.02%

CCOC(=O)N1CCC(N2Cc3cccc(C(=O)Nc4ccc(OC)c(OC)c4)c3C2=O)CC1
inactive: growth inhibition [1] -7.4% | growth inhibition [2] -0.92% | viability increase [3] -3.99% | viability [4] 66.2% | viability [5] 66.8% | inhibition [6] 2.03% | RAM network inhibition [7] 1.98%

O=C(CCSc1nc(-c2ccc3c(c2)OCO3)cc(C(F)(F)F)n1)NCc1ccco1
inactive: growth inhibition [1] -4.51% | growth inhibition [2] -2.02% | viability increase [3] -2.85% | viability [4] 74.8% | viability [5] 74.6% | inhibition [6] 2.63% | RAM network inhibition [7] 2.97%

O=C(CCSCCc1ccccn1)Nc1nccs1
inactive: growth inhibition [1] 6.12% | growth inhibition [2] 8.44% | viability increase [3] -0.56% | viability [4] 102% | viability [5] 94.8% | inhibition [6] 2.55% | RAM network inhibition [7] 0.66%

CCOc1ccc(N2C(=O)CC(Sc3nc(C)cc(C)n3)C2=O)cc1 (stereo not drawn)
inactive: growth inhibition [1] -3.95% | growth inhibition [2] 1.55% | viability increase [3] -1.4% | viability [4] 108% | viability [5] 98.9% | inhibition [6] 0.24% | RAM network inhibition [7] 3.27%

CCC1CCCCN1C(=O)c1cc2cc(Br)ccc2oc1=O (stereo not drawn)
inactive: growth inhibition [1] -9.03% | growth inhibition [2] -15.9% | viability increase [3] -2.87% | viability [4] 106% | viability [5] 94.8% | inhibition [6] 0.68% | RAM network inhibition [7] 2.89%

CCC(Cc1ccccc1)NC(=O)CN1C(=O)CSc2ncccc21 (stereo not drawn)
inactive: growth inhibition [1] -2.26% | growth inhibition [2] -14.6% | viability increase [3] -2.81% | viability [4] 85% | viability [5] 75.7% | inhibition [6] 0.665% | RAM network inhibition [7] -0.97%

COC(=O)N1CC(C)N(C(=O)OC)CC1C (stereo not drawn)
inactive: growth inhibition [1] -8.79% | growth inhibition [2] 3.85% | viability increase [3] -2.14% | viability [4] 95.2% | viability [5] 95.6% | inhibition [6] 0.745% | RAM network inhibition [7] 6.61%

Cc1ccc(-c2noc(CN(C(=O)c3cccc(Br)c3)C(C)C)n2)cc1
inactive: growth inhibition [1] 0.485% | growth inhibition [2] -2.63% | viability increase [3] 1.98% | viability [4] 92.5% | viability [5] 85.3% | inhibition [6] 2.58% | RAM network inhibition [7] 10%

C=CCSc1nc2c(c(=O)[nH]1)C(C(C)C)C(C#N)=C(N)O2 (stereo not drawn)
inactive: growth inhibition [1] 0.845% | growth inhibition [2] 1.47% | viability increase [3] -2.3% | viability [4] 101% | viability [5] 101% | inhibition [6] 1.75% | RAM network inhibition [7] 1.88%

Cc1sc2nc(NCCO)[nH]c(=O)c2c1C
inactive: growth inhibition [1] -15.5% | growth inhibition [2] -23.2% | viability increase [3] -2.72% | viability [4] 107% | viability [5] 97.2% | inhibition [6] 0.885% | RAM network inhibition [7] -1.79%

CCCCC(=O)Nc1nc2c(OC)ccc(OC)c2s1
inactive: growth inhibition [1] -5.01% | growth inhibition [2] 1.46% | viability increase [3] -2.98% | viability [4] 97.5% | viability [5] 98.3% | inhibition [6] 0.87% | RAM network inhibition [7] 3.86%

CN(C)c1nc(N)nc(N(c2ccccc2)c2ccccc2)n1
inactive: growth inhibition [1] -12.3% | growth inhibition [2] -28.1% | viability increase [3] -2.5% | viability [4] 93.6% | viability [5] 90.8% | inhibition [6] -0.635% | RAM network inhibition [7] 2.96%

Cc1c(C#N)c2ncn(Cc3ccccc3)c(=O)c2n1-c1ccccc1
inactive: growth inhibition [1] -19.7% | growth inhibition [2] -0.37% | viability increase [3] -3.74% | viability [4] 81.1% | viability [5] 83.8% | inhibition [6] 0.47% | RAM network inhibition [7] 4.19%

COCCn1c(SCC(=O)NCC2CCCO2)nc2c(c1=O)SC(C)C2 (stereo not drawn)
inactive: growth inhibition [1] -7.14% | growth inhibition [2] -0.265% | viability increase [3] -0.65% | viability [4] 110% | viability [5] 109% | inhibition [6] 1.19% | RAM network inhibition [7] 3.08%

CCOC(=O)c1ccc(Nc2nnc(C(C)(C)C)c(=O)[nH]2)cc1
inactive: growth inhibition [1] -18.6% | growth inhibition [2] -21.9% | viability increase [3] -7.93% | viability [4] 49.6% | viability [5] 43.7% | inhibition [6] 0.35% | RAM network inhibition [7] 2.06%

Cc1cccc(NC(=O)Cn2cnc3sc(C)c(S(=O)(=O)N4CCC(C)CC4)c3c2=O)n1
inactive: growth inhibition [1] -9.9% | growth inhibition [2] -17.3% | viability increase [3] -1.12% | viability [4] 95.2% | viability [5] 99.1% | inhibition [6] 2.16% | RAM network inhibition [7] 9.71%
